Results of several laboratories.
Lines come from different studies, so protocols differ.
PRKAA1: 5'-AMP-activated protein kinase catalytic subunit alpha-1 (PRKAA1, Homo sapiens, UniProt Q13131)
CDK13: Cyclin-dependent kinase 13 (CDK13, Homo sapiens, UniProt Q14004)
G protein-coupled receptor 88: G protein-coupled receptor 88 (Homo sapiens, UniProt Q9GZN0)
Cnr2: Cannabinoid receptor 2 (Cnr2, Mus musculus, UniProt P47936)

Cn1cc(-c2cc(F)cc(N3CCn4c(cc5c4CCCC5)C3=O)c2CO)cc(Nc2ccc(N3CCN(C4COC4)CC3)cn2)c1=O
inhibition (PRKAA1; enzyme activity, inhibitor; 0.1 µM): 0%

C#Cc1n[nH]c2c(-c3cn([C@@H](C)c4ccccn4)c(=O)[nH]c3=O)cc(F)cc12
inhibition (Protein kinase C theta type (PRKCQ, Homo sapiens, UniProt Q04759); enzyme activity, inhibitor; 0.1 µM): 13.6%

COc1ncccc1-c1cnn2ccc(N3CCN(C(=O)OC(C)C)CC3)nc12
remaining binding (CDK13; binding, competition with immobilised ligand; 1 µM): 95%

CCCCOc1ccc([C@@H](CO)C(=O)N[C@H](C)c2ccccc2)cc1
Emax (G protein-coupled receptor 88; cAMP, agonist, TR-FRET; CHO): 100%

Cc1nn(C)cc1-c1nc2c(N3CCN(Cc4ccc(Cl)cc4)CC3)c(Cl)cnc2[nH]1
remaining binding (CDK13; binding, competition with immobilised ligand; 1 µM): 77%

CCOC(=O)C(CC)(CCCSCCOCCOCCOCCOCCNC(=O)OC(C)(C)C)NC(=O)c1ccc(C2CC2)c(Cc2ccc(F)cc2)n1 (centres unmarked)
Emax (Cnr2; cAMP, agonist): 84%

CC[C@@H](C)COc1ccc([C@@H](CO)C(=O)N[C@H](C)c2ccccc2)cc1
Emax (G protein-coupled receptor 88; cAMP, agonist, TR-FRET): 96%

CC(C)C[C@H](NC(=O)[C@H]1O[C@@H]1C(=O)O)C(=O)NCCCCN=C(N)N
inhibition (Procathepsin L (CTSL, Homo sapiens, UniProt P07711); enzyme activity, inhibitor; 500 pM): 13%

Cn1cc(-c2cccc(N3CCc4c(sc5c4CC(C)(C)C5)C3=O)c2CO)cc(Nc2ccncn2)c1=O
inhibition (Sphingosine kinase 2 (SPHK2, Homo sapiens, UniProt Q9NRA0); enzyme activity, inhibitor; 1 µM): -1%

Nc1ncc(-c2nc(N3CCOCC3)nc(N3CCOCC3)n2)c(C(F)F)n1
remaining binding (PRKAA1; cell-free assay, competition with immobilised ligand; 10 µM): 91%

CCCc1ccc(-c2ccc([C@@H](CO)C(=O)N[C@H](C)c3ccccc3)cc2)cc1
Emax (G protein-coupled receptor 88; cAMP, agonist, TR-FRET): 96%

Cc1nc2c(=O)n(C)c(=O)nc-2n(C)n1
ΔTm (Protein disulfide-isomerase (P4HB, Homo sapiens, UniProt P07237); thermal stability, DSF; 10 µM): -2.94 °C

CCC[C@@H](C)COc1ccc([C@@H](CO)C(=O)N[C@H](C)c2ccccc2)cc1
Emax (G protein-coupled receptor 88; cAMP, agonist, TR-FRET; CHO): 105%

CCOC(=O)[C@](CC)(CCC[S+]([O-])CCOCCOCCNC(=O)OC(C)(C)C)NC(=O)c1ccc(C2CC2)c(Cc2ccc(F)cc2)n1 (some centres unmarked)
Emax (Cnr2; cAMP, agonist): 79%
